# Experimental data as given in ChEMBL document CHEMBL4651341, “The discovery of a novel series of compounds with single-dose efficacy against juvenile and adult Schistosoma species” (PLoS Negl Trop Dis, 2021).
# Columns and labels:
# [1] = test system: Schistosoma mansoni; assay: Concentration required to kill 50% of 21 day old worms 5 days after drug treatment.; assay type: functional, organism-based; details: Puerto Rican, 120 h
# Summary of the method: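 Juvenile S. mansoni (Puerto Rican strain) were perfused from CD1 mice 3 weeks post-infection and washed. They were cultured 6–8 per well in 200 µL DMEM with 2 mM glutamine, penicillin/streptomycin and 10% FCS at 37 °C, 5% CO2. Viability of individual worms was scored on day 5 after dosing (120 h).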
# [2] = Solubility at 25 degC of compound (diluted from DMSO) in PBS at pH 7.4 determined after 24h (1h sonication, 22h shaking, 1h sonication) by LCMS/MS; assay type: physicochemical
# [3] = Concentration required to kill 50% MRC-5 cells as detected by Alamar blue staining; assay type: toxicity, cell-based, MRC5; details: homo sapiens, read-out: TC50 (the source's name)
# [4] = test system: Schistosoma mansoni; assay: Concentration required to kill 50% of 42 day old worms 5 days after drug treatment.; assay type: functional, organism-based; details: Puerto Rican, 120 h
# Summary of the method: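 Adult S. mansoni were perfused from CD1 mice 6 weeks post-infection and washed. They were cultured 3 pairs per well in 1 mL DMEM with 2 mM glutamine, penicillin/streptomycin and 10% FCS […] at 37 °C, 5% CO2. Viability of individual worms was scored on day 5 (120 h).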
# [5] = Concentration required to kill 50% HepG2 cells as detected by MTT staining; assay type: toxicity, cell-based; details: homo sapiens, read-out: TC50 (the source's name)
# [6] = Mean half-life in Swiss albino male mice at 1 mg/kg per compound (administered iv in a mixture of 5 compounds to 3 mice) assessed by LCMS/MS.; assay type: ADME, organism-based; details: mouse, in vivo
# Summary of the method: (§1)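 Male Swiss albino mice (~30 g), 3 per experiment, mostly dosed as mixtures of 5 compounds iv via the lateral tail vein. Vehicle: 10% DMSO/90% 50 mM Na2HPO4 with 0.5% Tween-80. Plasma stored at −20 °C and quantified by LC-MS after acetonitrile precipitation.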
# [7] = Mean volume of distribution at steady state in Swiss albino male mice at 1 mg/kg per compound (administered iv in a mixture of 5 compounds to 3 mice) assessed by LCMS/MS.; assay type: ADME, organism-based; details: mouse, in vivo, read-out: Volume; summary of the method: as §1
# [8] = Mean observed clearance in Swiss albino male mice at 1 mg/kg per compound (administered iv in a mixture of 5 compounds to 3 mice) assessed by LCMS/MS.; assay type: ADME, organism-based; details: mouse, in vivo
# Summary of the method: as §1, with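 “Tween-80. Blood sampled at 5, 15, 30 min and 1, 2, 4, 8, 24 h.” for “Tween-80.”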
# [9] = Percentage of parent compound remaining after incubation for 30 minutes with cyropreserved mouse hepatocytes at a concentration of 1uM compound and […], determined by LCMS; assay type: ADME, tissue-based, Hepatocyte; details: cryopreserved mouse hepatocytes, read-out: Stability
# Summary of the method: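 Compound was incubated at 1 µM final (2 µM working solution mixed 1:1 with hepatocyte suspension) in supplemented KHB pH 7.4. Conditions: 37 °C, 5% CO2, gentle mixing, duplicates. Reaction quenched with ice-cold acetonitrile containing standard; analysed by LC-MS/MS. % remaining = AUC at t / AUC at T0.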
# [10] = Partition coefficient of compound between n-octanol and PBS (pH7.4); assay type: physicochemical; details: octanol/water, pH 7.4
# Summary of the method: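 Shake-flask method using octanol and PBS pH 7.4, each pre-saturated with the other. Compound was shaken 2 h at 850 rpm, 25 °C, then the phases were separated by centrifugation and both layers diluted and analysed by LC-MS/MS. LogD = log(octanol AUC × relative dilution / buffer AUC).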
# [11] = Mean plasma concentration at 24h in Swiss albino male mice at […] per compound (administered orally in a mixture of 5 compounds to 3 mice) assessed by LCMS/MS.; assay type: ADME, organism-based; details: mouse, po
# [12] = Mean plasma concentration at 4h in Swiss albino male mice at […] per compound (administered orally in a mixture of 5 compounds to 3 mice) assessed by LCMS/MS.; assay type: ADME, organism-based; details: mouse, po
# [13] = Mean oral bioavailability in Swiss albino male mice at […] per compound (administered in a mixture of 5 compounds to 3 mice) assessed by LCMS/MS.; note: dose 2.5 mg/kg; assay type: ADME, organism-based; details: male, Swiss albino, mouse, in vivo, read-out: Bioavailability
# [14] = Mean AUC inf in Swiss albino male mice at 1 mg/kg per compound (administered iv in a mixture of 5 compounds to 3 mice) assessed by LCMS/MS.; assay type: ADME, organism-based; details: mouse, in vivo; for AUC(0-inf): male, Swiss albino
# Summary of the method: as §1, with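 “Tween-80. Blood sampled at 5, 15, 30 min and 1, 2, 4, 8, 24 h.” for “Tween-80.”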
# [15] = Plasma protein binding determined at 10uM by LC-MS/MS.; assay type: ADME, cell-free; details: mouse
# Summary of the method: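 Equilibrium dialysis of plasma spiked at 10 µM (0.1% DMSO) against PBS pH 7.4, 6 h at 37 °C, duplicates. Both chambers analysed by LC-MS/MS after acetonitrile precipitation. % free = buffer/plasma area ratio; recovery also calculated.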
# [16] = Mean time to peak plasma concentration in Swiss albino male mice at […] per compound (administered orally in a mixture of 5 compounds to 3 mice) assessed by LCMS/MS.; assay type: ADME, organism-based; details: mouse, po
# [17] = Concentration of drug in plasma at 4h following oral drug adminstration at given dose. Determined by LCMS/MS; assay type: ADME, organism-based; details: CD1, mouse
# Summary of the method: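 Plasma sampled from the mice of the efficacy experiments, each animal sampled once: one animal per group at 1, 4 and 8 h, two per group at 24 h. Plasma prepared by acetonitrile protein precipitation and analysed by LC-MS against a 10-point calibration line spiked in blank matrix, with QCs at three or more levels.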
# [18] = male, Swiss albino, read-out: Clearance (converted)
SMILES,EC50 [1] [µM],solubility kinetic at 24 h [2] [µM],CC50 [3] [µM],EC50 [4] [µM],CC50 [5] [µM],half-life [6] [min],Vd [7] [L/kg],"clearance [8, 18] [mL/min/kg]","remaining at 0.5 h, 1 µM [9] [%]",Lipophilicity [10],concentration at 24 h [11] [ng/mL],concentration at 4 h [12] [ng/mL],bioavailability [13] [%],AUC(0-inf) [14] [ng·h/mL],Binding [15] [%],Tmax [16] [min],concentration at 4 h [17] [ng/mL],clearance [8] [mL/min/kg],AUC [14] [ng·h/mL]
Cc1nc2cnc(-c3cccc(C(C)C)c3)cn2c1-c1ccc(O)cc1,< 0.421,1.19,> 50,< 0.43,> 11.5,–,–,–,–,–,–,–,–,–,–,–,–,–,–
Oc1cc(F)c(-c2cnc3cnc(-c4cccc(C(F)(F)F)c4)cn23)c(F)c1,2.65,2.88,8.13,2.38,23.1,177,0.918,9.63,74.1,3.12 =,0.1,171,41.7,870,99.595,15,–,–,–
Cc1nc2cnc(-c3cccc(C(F)(F)F)c3)cn2c1-c1c(F)cc(O)cc1F,0.172,1.73,–,–,8.4,27.5,1.8,86,42.3,3.81 =,0.1,2.67,4,99.6,99.88,15,–,–,–
Oc1ccc(-c2cnn3ccc(-c4cccc(C(F)(F)F)c4)cc23)c(F)c1,2.65,1.42,–,–,–,25,2.85,158,50.9,4.27 =,0.1,0.1,0,52.7,100,15,–,–,–
Cc1nc2cnc(-c3ccc(F)c(C(F)(F)F)c3)cn2c1-c1ccc(O)cc1F,< 0.641,1.54,15.8,< 0.78,> 11.1,137,2.98,48.5,64.1,3.39 =,0.1,7.79,13.5,172,99.805,15,–,–,–
CC(C)c1nc2cnc(-c3ccc(F)c(C(F)(F)F)c3)cn2c1-c1ccc2[nH]ncc2c1F,–,–,–,–,12,–,–,–,–,4.19 =,–,318,–,–,–,60,1150,–,–
CCc1nc2cnc(-c3cccc(C(F)(F)F)c3)cn2c1-c1ccc(OC)c(O)c1,0.0829,0.672,> 50,< 0.133,> 30,–,–,–,–,3.97 =,–,–,–,–,–,–,–,–,–
CC(C)c1nc2cnc(-c3cccc(C(F)(F)F)c3)cn2c1-c1ccc(O)cc1F,0.0792,6.8,14.5,< 0.122,9,–,–,–,54.4,4.82 =,–,–,–,–,99.945,–,–,–,–
COc1cc(-c2cnc3cnc(-c4cccc(C(C)C)c4)cn23)ccc1O,1.63,–,> 50,1.41,26,–,–,–,–,4.75 =,–,–,–,–,–,–,–,–,–
CC(C)c1cc(-c2cn3c(-c4ccc5[nH]ncc5c4F)c(C(F)(F)F)nc3cn2)ccc1F,< 0.00267,–,–,–,> 17,–,–,–,–,–,–,52.3,–,–,–,25,1250,–,–
Fc1c(-c2c(C(F)(F)F)nc3cnc(-c4cccc(C(F)(F)C(F)(F)F)c4)cn23)ccc2[nH]ncc12,–,–,–,–,10.9,–,–,1.43,–,4.5 =,–,655,–,–,–,–,1100,–,–
COc1ccc(-c2c(C(F)(F)F)nc3cnc(-c4cccc(C(F)(F)C(F)(F)F)c4)cn23)cc1O,< 0.0106,1.05,–,0.021,> 11.1,127,4.94,–,75.3,4.65 =,0.1,8.54,9.77,–,99.98,15,–,54.3,153
COc1ccc(-c2nnc3ccc(-c4cccc(C(C)C)c4)cn23)cc1,24.2,–,40.8,–,–,–,–,–,–,4.71 =,–,–,–,–,–,–,–,–,–
CC(C)c1nc2cnc(-c3cccc(C(F)(F)F)c3)cn2c1-c1ccc(OP(=O)(O)O)cc1F,0.127,204,–,< 0.0488,9.2,31.7,1.26,69,39.6,0.075 =,0.1,5.46,5.44,131,96.805,15,–,–,–
COc1ccc(-c2cnc3cnc(-c4cccc(C(C)C)c4)cn23)cc1,2.43,–,9.04,1.85,–,–,–,–,–,5.36 =,–,–,–,–,–,–,–,–,–
COc1ccc(-c2c(C)nn3cnc(-c4cccc(C(F)(F)F)c4)cc23)cc1O,0.785,29.8,–,–,–,14.4,3.18,195,45.1,3.73 =,0.1,0.1,–,43.2,99.935,–,–,–,–
Cc1nc2cnc(-c3cccc(C(F)(F)F)c3)cn2c1-c1ccc(O)cc1F,< 0.614,3.49,18.7,0.29,–,–,–,–,31.5,–,–,–,–,–,–,–,–,–,–
CC(C)c1nc2cnc(-c3ccc(F)c(C(F)(F)F)c3)cn2c1-c1c(F)cc(O)cc1F,–,–,–,< 0.0462,7.13,–,–,18,–,–,–,–,–,466,–,15,4140,–,–
CC(C)c1cc(-c2cn3c(-c4ccc5[nH]ncc5c4F)c(C4CC4)nc3cn2)ccc1F,–,–,–,–,15.8,371,–,–,–,6.53 =,–,295,149,530,–,79.8,104,–,–
COc1ccc(-c2c(C(C)C)nc3cnc(-c4cccc(C(F)(F)F)c4)cn23)cc1OP(=O)(O)O,0.241,209,–,–,19.2,22.6,4.06,345,51.1,0.09 =,0.1,0.1,–,25,96.79,–,–,–,–
